MEKK3 PB1 HTS: modulators of MEKK3-MEK5 PB1 binding, primary screen, biochemical, wildtype MEKK3, multiplex bead flow cytometry, Alexa488-MEK5. Mitogen-activated protein kinase kinase kinase 3 (Homo sapiens), Q99759. bead-based flow cytometry, Alexa488-MEK5 binding to MEKK3; actives lie on both sides; 0 = blocked by unlabeled MEK5, 100 = vehicle. binding response (% of control), % at 10 µM. 1.4% of 290,000 active. AID 1529, 2009;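 active = binding response more than 3 SD above or below the average of its plate-row segment, actives on both sides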;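 also: Alexa488 bead fluorescence after subtracting the streptavidin-only scavenger bead signal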
Target sequence (Q99759 whole entry, looked up): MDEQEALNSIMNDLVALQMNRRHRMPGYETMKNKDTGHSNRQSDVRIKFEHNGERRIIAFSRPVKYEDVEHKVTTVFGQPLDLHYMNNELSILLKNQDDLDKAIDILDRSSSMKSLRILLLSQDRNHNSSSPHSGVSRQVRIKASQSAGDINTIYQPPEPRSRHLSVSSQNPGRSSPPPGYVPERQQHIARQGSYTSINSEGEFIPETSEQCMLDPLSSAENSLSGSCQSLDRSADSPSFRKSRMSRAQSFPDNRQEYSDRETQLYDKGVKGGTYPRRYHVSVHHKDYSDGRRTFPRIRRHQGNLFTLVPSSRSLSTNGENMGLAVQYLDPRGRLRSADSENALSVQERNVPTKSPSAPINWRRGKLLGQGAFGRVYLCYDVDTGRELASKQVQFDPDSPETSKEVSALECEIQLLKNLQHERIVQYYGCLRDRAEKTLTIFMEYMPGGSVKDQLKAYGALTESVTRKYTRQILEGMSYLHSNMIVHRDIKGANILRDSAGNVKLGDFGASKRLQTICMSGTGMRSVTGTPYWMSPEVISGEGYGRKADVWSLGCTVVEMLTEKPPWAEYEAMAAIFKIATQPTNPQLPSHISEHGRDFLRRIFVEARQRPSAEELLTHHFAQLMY
MEKK2 mut-MEK5: MEK5 binding signal on mutant MEKK2 PB1, primary screen, biochemical, multiplex bead flow cytometry, Alexa488-MEK5. Alexa488-MEK5 binding to MEKK2 mutant. percent response, % at 10 µM. 0.35% of 290,000 active. AID 1530, 2009; in the data active = percent response above about 24%, passing the limit was not always enough
MEKK2wt PB1 HTS: modulators of MEK5 binding to wildtype MEKK2, primary screen, biochemical, multiplex bead flow cytometry, Alexa488-MEK5; Mitogen-activated protein kinase kinase kinase 2 (Homo sapiens), Q9Y2U5; Alexa488-MEK5 binding to MEKK2 WT; actives lie on both sides; binding response (% of control), % at 10 µM; 1.1% of 290,000 active; AID 1531, 2009; in the data active = binding response below about 67% or above about 130%
Lipid droplet: inhibitors of hepatocyte lipid droplet formation, primary screen, imaging, high-throughput imaging, BODIPY stain | AML12 mouse hepatocytes, oleate lipid droplets | AID 1656, 2009 | inhibition, % at 6.5 µM | 0.4% of 240,000 active;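 active = lipid droplet intensity inhibited by at least 50%, with more than 500 cells counted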
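Test system: AML12 hepatocytes (mouse); reagent: oleate loading, 100 µM; dosing: one dose, 6.5 µM compound; incubation: overnight exposure; signal: fluorescence imaging, 20x objective, two fields per well; read-out basis: % inhibition of corrected integrated BODIPY droplet signal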
MEKK2wt confirm: modulators of MEK5 binding to wildtype MEKK2, confirmation, biochemical, single concentration, multiplex bead flow cytometry | shares compounds with MEKK3 PB1 HTS | Alexa488-MEK5 binding to MEKK2 WT; actives lie on both sides | binding response (% of control), % at 10 µM | 2.4% of 5,900 active; in the data active = binding response below about 16% or above about 210%; inactive = in between
MEKK2mut confirm: mutant MEKK2 PB1-MEK5 binding signal retest – biochemical, single concentration, multiplex bead flow cytometry, confirmation; Alexa488-MEK5 binding to MEKK2 mutant; 2% of 5,900 active; percent response, % at 10 µM; shares compounds with MEKK3 PB1 HTS; in the data active = percent response mostly above about 71%, no sharp cut-off; inactive = mostly below about 38%;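 also: higher means compound restores mutant binding toward wildtype level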
MEKK3 confirm: MEKK3 wild-type PB1 binding to MEK5, inhibitors, confirmation, biochemical, bead multiplex flow cytometry, single concentration, wildtype; shares compounds with MEKK3 PB1 HTS; Alexa488-MEK5 binding to MEKK3; hits give low values; binding response (% of control), % at 10 µM; 1.8% of 5,900 active;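 active = binding response below 72% of control, or above a set upper limit, though filed actives all read lower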;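 also: lower values mean stronger disruption of MEK5 binding to MEKK3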
A number is an active result; – = inactive; · = not tested or not shown; [ ] = remark or other dose. Rows were chosen to be rich in hits. Some 2.6% of all compounds tested hit in one or more screens of this group.

SMILES	MEKK3 PB1 HTS	MEKK2 mut-MEK5	MEKK2wt PB1 HTS	Lipid droplet	MEKK2wt confirm	MEKK2mut confirm	MEKK3 confirm
CCOc1ccc2[nH]c3c(N4CCc5ccccc5C4)ncnc3c2c1	–	–	187	–	–	–	–
COc1ccc(N2CCN(C(=O)CN(Cc3ccc(Cl)cc3)S(C)(=O)=O)CC2)cc1	–	–	–	–	·	·	·
COc1ccccc1CNc1ccc(Br)cn1	–	–	–	–	·	·	·
Oc1c(Cl)cc(Cl)cc1C1=NNC(c2ccc(Cl)cc2)C1 (stereo not drawn)	–	–	–	–	·	·	·
COc1ccc(S(=O)(=O)N2CCOCC2)cc1NC(=O)COC(=O)C1COc2ccccc2O1 (stereo not drawn)	–	–	–	–	·	·	·
Cc1ccc2c(C)c(C(=O)N(C)Cc3nccn3C)oc2c1C	–	–	–	–	·	·	·
CC(C)NC(=O)C1CC=CCC1C(=O)O (stereo not drawn)	134.0	–	–	–	–	–	–
O=C(/C=C/Sc1ccc(C(F)(F)F)cn1)c1ccccc1	–	–	–	–	·	·	·
CCCN(CC(=O)Nc1ccc(C(N)=O)cc1)CC(=O)Nc1ccc(Cl)cc1Cl	134	–	–	–	–	–	–
Fc1ccc(NCc2nnc(SCc3nnc(-c4ccccc4)o3)n2CC2CCCO2)cc1 (stereo not drawn)	124.0	–	–	–	–	–	–
CC(=O)N1CCc2cc(S(=O)(=O)CCC(=O)Nc3ccccc3F)ccc21	–	–	–	–	·	·	·
CCC1Oc2ccc(C)cc2N(CC(=O)NCCN2CCCCCC2)C1=O (stereo not drawn)	–	–	137.0	·	–	–	–
CCC(C)N(C)C1CCN(C(=S)Nc2cccc(SC)c2)CC1 (stereo not drawn)	–	–	–	–	·	·	·
COC(=O)c1ccc(CNC(=O)C2CCC(=O)N(CCN3CCOCC3)C2)cc1 (stereo not drawn)	–	–	–	–	·	·	·
COc1ccc(C2c3ccc4ccccc4c3Oc3ncn(CCN4CCOCC4)c(=N)c32)cc1 (stereo not drawn)	–	–	179	·	–	–	–
O=C(NCCCN1CCCC1)Nc1ccccc1[N+](=O)[O-]	–	–	–	–	·	·	·
O=C(Cc1ccc([N+](=O)[O-])cc1)Nc1nnc(C2CC2)s1	171.0	–	–	–	–	–	–
COc1ccc(N2CCN(C(=O)CSc3ccc(C)cc3)CC2)cc1	130.0	–	–	–	–	–	–
Cc1ccc(C(=O)CN(C(=O)c2ccc(Cl)c(Cl)c2)N2C(=O)C3C4C=CC(C4)C3C2=O)cc1 (stereo not drawn)	82[inhibitor]	–	–	–	–	–	–
CN1CCN(c2ncccc2S(=O)(=O)N2CCCCC2)CC1	1.0[inhibitor]	–	1.0[inhibitor]	–	–	–	–
COc1ccc(OCC(O)CNC(=O)c2sccc2Cl)cc1 (stereo not drawn)	–	–	–	–	·	·	·
COc1ccc(CN2CNc3c(c(=O)n(C)c(=O)n3C)C2)cc1	–	–	–	–	·	·	·
CN(C)CCCN(C(=O)CCOc1ccccc1)c1nc2ccc(F)cc2s1	–	–	143	–	–	–	–
O=C(NCC(=O)N1CCN(C(c2ccccc2)c2ccccc2)CC1)c1ccccc1F	–	–	–	–	·	·	·
COc1ccc2c(c1)c(C(C)=O)c(C)n2-c1ccccc1	76.0[inhibitor]	–	–	–	–	–	–
SMILES	MEKK3 PB1 HTS	MEKK2 mut-MEK5	MEKK2wt PB1 HTS	Lipid droplet	MEKK2wt confirm	MEKK2mut confirm	MEKK3 confirm
Clc1ccc(C2=NN(c3ccccc3)C(c3ccco3)C2)cc1 (stereo not drawn)	–	–	–	–	·	·	·
O=C(CC1NC(=S)NC1=O)c1ccc(Cl)cc1 (stereo not drawn)	–	–	–	–	·	·	·
O=C(Cc1ccc(Cl)cc1)N/N=C/c1cccc(O)c1	–	–	–	–	·	·	·
CC(=O)c1ccc(OCC(=O)Nc2ccc3c(c2)CCC3)cc1	·	·	·	–	·	·	·
COc1ccccc1CNC(=O)C1CCN(S(=O)(=O)c2ccc3c(c2)NC(=O)CO3)CC1	–	–	–	–	·	·	·
Nc1ccc2nc(-c3cccc(-c4nc5ccc(N)cc5[nH]4)n3)[nH]c2c1	79.0[inhibitor]	–	–	–	–	–	–
O=C(O)Cn1c2ccccc2c2ccccc21	–	–	–	–	·	·	·
COc1ccc(NS(=O)(=O)c2cccc(NC(=O)CCS(=O)(=O)c3ccccc3)c2)cc1	–	–	–	–	·	·	·
COc1cc(CN(C2CCCCC2C)S(=O)(=O)c2ccc(S(=O)(=O)NC3CC3)cc2)cc(OC)c1OC (stereo not drawn)	–	–	–	–	·	·	·
COc1cc(NC(=O)C(C)Oc2ccccc2)cc(OC)c1 (stereo not drawn)	0.0[inhibitor]	–	0.0[inhibitor]	·	–	–	–
CSc1ccc2c(c1)C(N1CCN(C)CC1)Cc1ccccc1S2 (stereo not drawn)	–	–	150	–	–	–	–
CCCCCCCCCCCCN1C/C(=C\C(=O)OCC)c2cc(C(F)(F)F)ccc2S1(=O)=O	–	51.0	67.0	–	–	–	–
Cc1nc(NC(=O)c2ccccc2)sc1-c1csc(NCCc2ccccc2)n1	49[inhibitor]	–	–	·	–	–	–
O=C(CSc1nnc(CNc2ccc(F)cc2)o1)OC1CCCCC1	2.0[inhibitor]	–	2.0[inhibitor]	·	–	–	–
O=C(Nc1nccs1)c1ccc(-c2ccc(Cl)cc2)o1	3.0[inhibitor]	–	3.0[inhibitor]	–	–	–	–
CCOP(=O)(OCC)C(NC(=O)C(F)(F)F)c1ccccc1 (stereo not drawn)	137.0	–	–	–	–	–	–
COc1ccc(CNc2ncc(-c3ccc(F)cc3)n2C)c2ccccc12	–	–	–	–	·	·	·
c1ccc2[nH]c(NCc3ccc4c(c3)OCO4)nc2c1	–	–	–	–	·	·	·
CN1CCN(CCCNC(=O)c2ccc(/C=C3\Sc4ccccc4N(Cc4ccc(F)cc4)C3=O)cc2)CC1	–	–	163	–	–	–	–
O=C(/C=C/c1ccccc1)NC(=S)Nc1ccccc1	122.0	–	–	–	–	–	–
CC[C@@H](C)[C@H](CNC)NC[C@@H](Cc1cccc2ccccc12)NCCc1cccc(C(F)(F)F)c1	–	74.0	318.0	–	247.0	101.0	–
CC1COc2c(N3CCN(C)CC3)c(F)cc3c(=O)c(C(=O)O)cn1c23 (stereo not drawn)	–	–	–	·	·	·	·
COc1ccc(CN(C)CC2CCCN(CCc3ccc(F)cc3)C2)cc1OC (stereo not drawn)	–	–	–	–	·	·	·

Source: PubChem
